Laboratory results: ChEMBL document CHEMBL1806357, “A regioselective synthesis of some new pyrazol-1'-ylpyrazolo[1,5-a]pyrimidines in aqueous medium and their evaluation as antimicrobial agents” (2011)
In brackets after ≈: the same amount, converted by molar mass.

Columns and labels:
[1] = tested on: Escherichia coli; assay: Antibacterial activity against Escherichia coli ATCC 8739 after 24 hrs by broth microdilution method; type: functional
[2] = tested on: Pseudomonas aeruginosa; assay: Antibacterial activity against Pseudomonas aeruginosa ATCC 25668 after 24 hrs by broth microdilution method; type: functional
[3] = tested on: Bacillus cereus; assay: Antibacterial activity against Bacillus cereus ATCC 11778 after 24 hrs by broth microdilution method; type: functional
[4] = tested on: Escherichia coli; assay: Antibacterial activity against Escherichia coli ATCC 8739 at 1 mg/ml after 24 hrs by agar-well diffusion technique; type: functional; details: ATCC 8739, 24 h, read-out: DIZ
[5] = tested on: Pseudomonas aeruginosa; assay: Antibacterial activity against Pseudomonas aeruginosa ATCC 25668 at 1 mg/ml after 24 hrs by agar-well diffusion technique; type: functional; details: ATCC 25668, 24 h, read-out: DIZ
[6] = tested on: Staphylococcus aureus; assay: Antibacterial activity against Staphylococcus aureus ATCC 9144 at 1 mg/ml after 24 hrs by agar-well diffusion technique; type: functional; details: ATCC 9144, 24 h, read-out: DIZ
[7] = tested on: Bacillus cereus; assay: Antibacterial activity against Bacillus cereus ATCC 11778 at 1 mg/ml after 24 hrs by agar-well diffusion technique; type: functional; details: ATCC 11778, 24 h, read-out: DIZ
[8] = tested on: Escherichia coli; assay: Antibacterial activity against Escherichia coli ATCC 8739 at 2 mg/ml after 24 hrs by agar-well diffusion technique; type: functional; details: ATCC 8739, 24 h, read-out: DIZ
Method in brief: (§1)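 Agar-well diffusion used MHA seeded with 24 h cultures at 0.5 McFarland (1 × 10^6 CFU/ml). 100 µl of compound (2 mg/ml in DMSO, filter-sterilized) went into each 6 mm well. Plates were incubated upright at 37 ± 1 °C for 24 h, and the inhibition zone diameter was measured in mm. DMSO was the negative control. Values are the mean of three replicates.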

[9] = tested on: Pseudomonas aeruginosa; assay: Antibacterial activity against Pseudomonas aeruginosa ATCC 25668 at 2 mg/ml after 24 hrs by agar-well diffusion technique; type: functional; details: ATCC 25668, 24 h, read-out: DIZ; method in brief: as §1
[10] = tested on: Staphylococcus aureus; assay: Antibacterial activity against Staphylococcus aureus ATCC 9144 at 2 mg/ml after 24 hrs by agar-well diffusion technique; type: functional; details: ATCC 9144, 24 h, read-out: DIZ; method in brief: as §1
[11] = tested on: Bacillus cereus; assay: Antibacterial activity against Bacillus cereus ATCC 11778 at 2 mg/ml after 24 hrs by agar-well diffusion technique; type: functional; details: ATCC 11778, 24 h, read-out: DIZ; method in brief: as §1
[12] = tested on: Staphylococcus aureus; assay: Antibacterial activity against Staphylococcus aureus ATCC 9144 after 24 hrs by broth microdilution method; type: functional
[13] = tested on: Aspergillus terreus; assay: Antifungal activity against Aspergillus terreus at 10 ug/ml after 7 days by poisoned food technique relative to control; type: functional
Method in brief: (§2)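 Poisoned food technique with soil-isolated fungi on PDA. Compound from a 1 mg/ml DMSO stock was added to molten agar at 40 ± 2 °C to give 10, 50, 100 or 200 µg/ml. A 6 mm mycelial disc from a 6-day culture was placed centrally, and plates were held at 28 ± 1 °C. Radial growth was measured after 7 days, and % inhibition was calculated against PDA/DMSO control, in triplicate.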

[14] = tested on: Aspergillus terreus; assay: Antifungal activity against Aspergillus terreus at 50 ug/ml after 7 days by poisoned food technique relative to control; type: functional; method in brief: as §2
[15] = tested on: Aspergillus terreus; assay: Antifungal activity against Aspergillus terreus at 100 ug/ml after 7 days by poisoned food technique relative to control; type: functional; method in brief: as §2
[16] = tested on: Aspergillus terreus; assay: Antifungal activity against Aspergillus terreus at 200 ug/ml after 7 days by poisoned food technique relative to control; type: functional; method in brief: as §2
[17] = tested on: Alternaria alternata; assay: Antifungal activity against Alternaria alternata at 10 ug/ml after 7 days by poisoned food technique relative to control; type: functional; method in brief: as §2
[18] = tested on: Alternaria alternata; assay: Antifungal activity against Alternaria alternata at 50 ug/ml after 7 days by poisoned food technique relative to control; type: functional; method in brief: as §2
[19] = tested on: Alternaria alternata; assay: Antifungal activity against Alternaria alternata at 100 ug/ml after 7 days by poisoned food technique relative to control; type: functional; method in brief: as §2
[20] = tested on: Alternaria alternata; assay: Antifungal activity against Alternaria alternata at 200 ug/ml after 7 days by poisoned food technique relative to control; type: functional; method in brief: as §2
[21] = tested on: Fusarium oxysporum; assay: Antifungal activity against Fusarium oxysporum at 10 ug/ml after 7 days by poisoned food technique relative to control; type: functional; method in brief: as §2
[22] = tested on: Fusarium oxysporum; assay: Antifungal activity against Fusarium oxysporum at 50 ug/ml after 7 days by poisoned food technique relative to control; type: functional; method in brief: as §2
[23] = tested on: Fusarium oxysporum; assay: Antifungal activity against Fusarium oxysporum at 100 ug/ml after 7 days by poisoned food technique relative to control; type: functional; method in brief: as §2
[24] = tested on: Fusarium oxysporum; assay: Antifungal activity against Fusarium oxysporum at 200 ug/ml after 7 days by poisoned food technique relative to control; type: functional; method in brief: as §2
[25] = tested on: Helminthosporium; assay: Antifungal activity against Helminthosporium sp. at 10 ug/ml after 7 days by poisoned food technique relative to control; type: functional; method in brief: as §2
[26] = tested on: Helminthosporium; assay: Antifungal activity against Helminthosporium sp. at 50 ug/ml after 7 days by poisoned food technique relative to control; type: functional; method in brief: as §2
[27] = tested on: Helminthosporium; assay: Antifungal activity against Helminthosporium sp. at 100 ug/ml after 7 days by poisoned food technique relative to control; type: functional; method in brief: as §2
[28] = tested on: Helminthosporium; assay: Antifungal activity against Helminthosporium sp. at 200 ug/ml after 7 days by poisoned food technique relative to control; type: functional; method in brief: as §2
[29] = tested on: Escherichia coli; assay: Antibacterial activity against Escherichia coli ATCC 8739 at 4 ug/ml after 24 hrs by agar-well diffusion technique; type: functional, organism-based
Method in brief: (§3)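 Agar-well diffusion. Bacteria were kept at 5–8 °C on Brain Heart Infusion agar. Inocula came from 24 h cultures adjusted to 0.5 McFarland (1 × 10^6 CFU/ml). 100 µl was seeded into 20 ml molten Mueller Hinton agar. 6 mm wells received 100 µl of sample, with gentamicin standard at 4 µg/ml and DMSO as negative control. Plates ran 24 h at 37 ± 1 °C; inhibition zone diameter in mm.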

[30] = tested on: Pseudomonas aeruginosa; assay: Antibacterial activity against Pseudomonas aeruginosa ATCC 25668 at 4 ug/ml after 24 hrs by agar-well diffusion technique; type: functional, organism-based; method in brief: as §3
[31] = tested on: Staphylococcus aureus; assay: Antibacterial activity against Staphylococcus aureus ATCC 9144 at 4 ug/ml after 24 hrs by agar-well diffusion technique; type: functional, organism-based; method in brief: as §3
[32] = tested on: Bacillus cereus; assay: Antibacterial activity against Bacillus cereus ATCC 11778 at 4 ug/ml after 24 hrs by agar-well diffusion technique; type: functional, organism-based; method in brief: as §3
[33] = tested on: Helminthosporium; assay: Antifungal activity against Helminthosporium sp. at 10 ug/ml after 7 days by poisoned food technique relative to 10 ug/ml mancozeb; type: functional
[34] = tested on: Alternaria alternata; assay: Antifungal activity against Alternaria alternata at 10 ug/ml after 7 days by poisoned food technique relative to 10 ug/ml mancozeb; type: functional
[35] = tested on: Fusarium oxysporum; assay: Antifungal activity against Fusarium oxysporum at 10 ug/ml after 7 days by poisoned food technique relative to 10 ug/ml mancozeb; type: functional

Compound	MIC ([1]; ATCC 8739, 24 h) [µg/mL]	MIC ([2]; ATCC 25668, 24 h) [µg/mL]	MIC ([3]; ATCC 11778, 24 h) [µg/mL]	zone of inhibition at 2000 µg/mL [8] [mm]	zone of inhibition at 2000 µg/mL [9] [mm]	zone of inhibition at 2000 µg/mL [10] [mm]	zone of inhibition at 2000 µg/mL [11] [mm]	MIC ([12]; ATCC 9144, 24 h) [µg/mL]	Activity [13] [%]	Activity [14] [%]	Activity [15] [%]	Activity [16] [%]	Activity [17] [%]	Activity [18] [%]	Activity [19] [%]	Activity [20] [%]	Activity [21] [%]	Activity [22] [%]	Activity [23] [%]	Activity [24] [%]	other results
CC(=O)NC[C@H]1CN(c2ccc(N3CCOCC3)c(F)c2)C(=O)O1 [LINEZOLID]	> 100	> 100	> 100																		zone of inhibition at 1000 µg/mL [4]: 12 mm; zone of inhibition at 1000 µg/mL [5]: 8.5 mm; zone of inhibition at 1000 µg/mL [6]: 18 mm; zone of inhibition at 1000 µg/mL [7]: 10 mm
Cc1cc(-c2ccccc2)n2nc(-n3nc(C)cc3-c3ccccc3)cc2n1	200 (≈ 547 µM)	> 200	200 (≈ 547 µM)	8	7.5	8	8	200 (≈ 547 µM)	7.4	13.5	19.2	19.7	18.2	20.7	19.5	20.7	8.53	6.09	3.65	2.4	Activity [25]: 0%; Activity [26]: 0%; Activity [27]: 0%; Activity [28]: 0%
COc1ccc(-c2cc(C)nn2-c2cc3nc(C)cc(-c4ccc(OC)cc4)n3n2)cc1	> 100	> 100	> 100	8	8	8	8	> 100	2.5	6.25	7.5	11.3	0	0	11.1	11.1	6.55	3.27	26.2	20	Activity [25]: 0%; Activity [26]: 0%; Activity [27]: 27.7%; Activity [28]: 62.2%
Cc1cc(-c2ccc(Cl)cc2)n2nc(-n3nc(C)cc3-c3ccc(Cl)cc3)cc2n1	25 (≈ 57.6 µM)	100 (≈ 230 µM)	50 (≈ 115 µM)	13	10	9	13	100 (≈ 230 µM)	0	0	2.5	12.5	0	0	0	0	1.63	3.27	9.8	16.3	Activity [25]: 11.1%; Activity [26]: 15.5%; Activity [27]: 17.7%; Activity [28]: 36.6%
GENTAMICIN																					MIC [1]: 4 µg/mL; MIC [2]: 2 µg/mL; MIC [12]: 2 µg/mL; MIC [3]: 4 µg/mL; inhibition zone (IZ) [29]: 24 mm; inhibition zone (IZ) [30]: 12 mm; inhibition zone (IZ) [31]: 14 mm; inhibition zone (IZ) [32]: 14 mm
Cc1ccc(-c2cc(C)nn2-c2cc3nc(C)cc(-c4ccc(C)cc4)n3n2)cc1	50 (≈ 127 µM)	100 (≈ 254 µM)	100 (≈ 254 µM)	10.5	8	8	8.5	100 (≈ 254 µM)													
Cc1cc(C)n2nc(-n3nc(C)cc3C)cc2n1	> 400	> 400	> 400	7	7	7	7	400 (≈ 1660 µM)	9.87	33.7	68.5	73.2	47.5	69.5	71.6	73.1	56	67	67	71.9	Activity [25]: 42.2%; Activity [26]: 66.6%; Activity [27]: 79.2%; Activity [28]: 79.2%; fold change (FC) [33]: 3.4; fold change (FC) [34]: 2.6; fold change (FC) [35]: 2
Cc1cc(-c2ccc(Br)cc2)n2nc(-n3nc(C)cc3-c3ccc(Br)cc3)cc2n1	> 100	> 100	> 100	8	8	8	8	> 100													
Cc1nn(-c2cc3nc(C)c4c(n3n2)CCC4)c2c1CCC2	> 400	> 400	400 (≈ 1360 µM)	7	7	7	7	400 (≈ 1360 µM)													
Cc1cc(-c2cccs2)n2nc(-n3nc(C)cc3-c3cccs3)cc2n1	200 (≈ 530 µM)	200 (≈ 530 µM)	> 200	8	8	8	8	200 (≈ 530 µM)													
